# Measles CPE: compounds protecting cells from measles virus cytopathic effect, primary screen, measles RdRp inhibitor project, single point, MLSMR library, absorbance; Measles virus-infected cells, CPE protection; protection (pct of control), % at 4 µM; hit rate 1.5% among 140,000; AID 841, 2007; in the data active = protection mostly above about 24%, no sharp cut-off; inactive = mostly below about 26%
# Yeast lifespan up: compounds extending yeast replicative lifespan, primary screen, S. cerevisiae, OD615 | S. cerevisiae growth with nicotinamide; deaD strain in restrictive glucose medium | inhibition of the nicotinamide effect, % at 10 µM | AID 775, 2007 | hit rate 0.68% among 130,000;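 active = inhibition above a set limit, placed 3 SD over the median of all compounds, cut at about 26% in these data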;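 also: 0% = nicotinamide-treated wells and 100% = cells grown without nicotinamide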
#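 System: Modified budding yeast, DeaD strain | Buffer or medium: Restrictive glucose medium | Also added: 1.5 mM nicotinamide | Doses: 10 µM single point, 0.25% DMSO | Schedule: 48 h compound exposure at 30 °C, humidified | Detection: Absorbance at 615 nm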
# RAM inhibit: inhibitors of the yeast RAM network, primary screen, dse1pr::URA3 reporter, 5-FOA selection; S. cerevisiae dse1pr::URA3 reporter, 5-FOA growth OD615, 2 d; analog-sensitive cbk1-as2 kinase mutant strain; inhibition, % at 50 µM; hit rate 1.8% among 190,000;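 active = inhibition above a set limit, 3 SD over mean compound inhibition, cut at about 8.4% in these data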;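 also: 0% = DMSO-only wells with no growth and 100% = 10 µM 1-NA-PP1 full growth; inhibition rescues growth on 5-FOA so higher OD means more RAM inhibition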
# SDO1 yeast rescue: growth rescue of sdo1-depleted yeast, primary screen, S. cerevisiae, bone marrow failure model | S. cerevisiae sdo1-depleted JHY4D growth rescue, OD600 30 h; stronger effect = higher value; pdr5 snq2 efflux-pump mutant strain | z-score at 10 µM | hit rate 0.21% among 140,000;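 active = z-score above 3 at both the 24 hr and the 30 hr optical density reads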;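 also: z-score against mean and SD of all compound wells on the same plate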
# BB579 growth dn: growth inhibitors of yeast BB579 in restrictive medium, primary screen, yeast lifespan-shortening project, S. cerevisiae; OD615, 48 h; inhibition, % at 10 µM; hit rate 0.51% among 140,000; AID 804, 2007;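 active = inhibition above a set limit, 3 SD over the mean compound inhibition, cut at about 44% in these data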
#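 Assay system: S. cerevisiae DeaD strain BB579 yeast. Medium: CSMM-D restrictive synthetic medium containing dextrose (glucose). Times: 4 h cell preincubation, 48 h compound exposure, 30 °C humidified. Signal: OD615 turbidity measurement. Benchmarks: positive control amphotericin B 10 µg/mL.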
# An asterisk follows results filed as active; · = no result shown. Shown are actives, neighbours in structure and some others; about 3.8% of the full set was active somewhere.
SMILES,Measles CPE,Yeast lifespan up,RAM inhibit,SDO1 yeast rescue,BB579 growth dn
COC(=O)C1=C(NC(=O)c2ccccc2[N+](=O)[O-])CCS1,·,·,-1.2,·,·
CCc1c(C(=O)NCCc2ccc(OC)c(OC)c2)[nH]c(C)c1C(C)=O,3.9,47.4*,-0.3,0.01,-28.1
Cc1ccc(OCC(=O)NC(=S)Nc2ccc3c4c(cccc24)CC3)cc1,7.2,1.3,5.7,0.23,22.9
CCCCc1ccc(NC(=S)Nc2ccc(Nc3ccc(OC)cc3)cc2)cc1,5.7,-5.2,7.1,-1.35,55.5*
O=c1c2cc(N3CCOCC3)ccc2[nH]c(=S)n1CCc1ccccc1,·,·,6.8,·,·
CC(C)(C)C(=O)Cn1c(=N)n(Cc2ccccc2Cl)c2ccccc21,10.3,3.7,1.7,-2.03,-76.4
CC1CCCN(S(=O)(=O)c2ccc(C(=O)Nc3ccccc3-c3nc4ccccc4[nH]3)cc2)C1 (centres undefined),8.2,3.4,9.8*,-0.05,-44.0
Cc1cc(NC(=O)CSc2nc3cc(Cl)ccc3s2)no1,2.6,-11.3,3.9,0.07,-1.9
CCCCOc1ccc(Cc2c(Cl)nc(SC)nc2N2CCOCC2)cc1,2.8,5.6,8.3,-0.29,-44.8
CCOC(=O)C1=C(C)NC2=C(C(=O)C(C(=O)OCC)C(c3ccco3)C2)C1c1ccccn1 (centres undefined),49.6*,-10.8,-0.3,-0.52,-4.8
CC1=NNC(=O)/C1=C\c1cn(-c2ccccc2)nc1-c1ccc(F)cc1,·,·,2.3,·,·
COc1ccc(C(C(=O)Nc2ccc(C(C)C)cc2)N(C)C(=O)c2ccc(=O)[nH]c2)cc1 (centres undefined),·,·,9.0*,·,·
Cc1ccc(C(=O)NCc2ccco2)cc1Br,23.1,-5.6,-1.7,0.66,-41.4
COc1cc(/C=N/NC(=O)Cn2ccc(C(F)(F)F)n2)cc(OC)c1OC,·,·,1.2,·,·
O=C(c1ccco1)n1nc(-c2ccc(Cl)cc2)nc1NCc1ccco1,1.7,6.8,9.4*,-0.74,-72.9
Cc1ccc(OC(=O)CCc2c(C)nc3ncnn3c2C)cc1,19.6,-20.7,0.9,1.57,-16.0
CC1(C)NC(=O)N(CNc2cc(Cl)ccc2Cl)C1=O,4.6,-8.8,1.9,-0.56,-42.6
O=C(CCCN1C(=O)c2cccnc2C1=O)Nc1ccc(Br)cc1,·,·,2.5,·,·
CCc1c(C(=O)NCc2ccccc2Cl)[nH]c(C)c1C(C)=O,33.6*,-6.2,3.2,0.35,-14.9
COc1ccc2c(c1)c1nnc(SC)nc1n2C,16.0,-12.2,-0.2,-2.77,90.1*
COc1ccc(CN(C(=O)Cn2nnc(-c3ccc(C)o3)n2)C(C(=O)NCC2CCCO2)c2ccco2)cc1 (centres undefined),·,·,9.1*,·,·
O=C(CSCc1ccco1)Nc1cc(C(F)(F)F)ccc1N1CCOCC1,18.2,-11.3,9.1*,-0.24,-46.6
CCCCc1ccc(NC(=S)NCc2cccc(OC)c2)cc1,·,·,1.7,·,·
CCCCn1c(N)c(N(CCC(C)C)C(=O)COC(=O)c2ccccc2)c(=O)[nH]c1=O,·,·,0.5,·,·
O=C(COC(=O)Cc1ccc(Cl)cc1Cl)Nc1ccc(OC(F)F)cc1,3.7,-6.9,10.0*,-0.79,-8.1
SMILES,Measles CPE,Yeast lifespan up,RAM inhibit,SDO1 yeast rescue,BB579 growth dn
CC1CCN(c2nc(/C=C/c3ccccc3)nc3ccccc23)CC1,4.4,-11.5,-1.4,-2.4,91.2*
Cc1ccc(S(=O)(=O)N2CCCCC2C(=O)NCc2ccco2)cc1 (centres undefined),9.9,-6.8,0.1,0.2,-60.9
Cc1cc(C)nc(N2CCCC(C(=O)NCCc3ccccc3F)C2)n1 (centres undefined),43.3*,-6.8,0.8,-0.69,3.0
CC(=O)c1ccc(OCc2ccc(C(=O)c3ccccc3)cc2)cc1,·,·,3.5,·,·
O=C(/C(=N\Nc1ccccc1)Sc1nnnn1-c1ccccc1)c1ccccc1,10.9,30.4*,8.2,-0.49,-38.7
CN1CCN(C(=O)CSc2ccc(C(F)(F)F)cc2[N+](=O)[O-])CC1,4.4,30.0*,-0.3,0.91,-17.3
Cc1cc(N2CCOCC2)ccc1/C=C\[N+](=O)[O-],6.1,34.1*,-1.2,-0.83,8.8
CCOC(=O)c1sc(N)c(C(=O)Nc2ccccc2OC)c1C,·,·,3.6,·,·
CC(=O)C1=C(O)CCC1=NCCc1ccccc1,28.8*,-11.9,0.7,-0.22,-29.3
CCOC(=O)CSc1ccc(S(=O)(=O)N2CCCCC2)cc1[N+](=O)[O-],6.0,8.1,8.7*,0.11,-51.4

# Source: PubChem BioAssay
